Most compounds without a hit are left out; they make up all but 2.3% or so of the library.
PAFAH2 FP inh: inhibitors of human PAFAH2; inhibition, % at 3.39 µM; hit rate 0.99% among 340,000; recombinant PAFAH2, FP-rhodamine activity probe, fluorescence polarization; Q99487;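 active = inhibition above the mean over all tested compounds plus 3 SD, cut at about 30% in these data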;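 also: inhibitors block probe labeling of enzyme so polarization drops; 0% = enzyme with DMSO and 100% = wells lacking PAFAH2 protein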
PAFAH1B2 inh: PAFAH1B2 (human) inhibition. inhibition, % at 3.39 µM. P68402. hit rate 1.2% among 340,000. recombinant PAFAH1B2, FP-rhodamine activity probe, fluorescence polarization. AID 492953;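 active = inhibition above the mean of all tested compounds plus 3 SD, cut at about 24% in these data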;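 also: 0% = enzyme with DMSO and 100% = wells lacking PAFAH1B2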
Target sequence (P68402 whole entry, looked up): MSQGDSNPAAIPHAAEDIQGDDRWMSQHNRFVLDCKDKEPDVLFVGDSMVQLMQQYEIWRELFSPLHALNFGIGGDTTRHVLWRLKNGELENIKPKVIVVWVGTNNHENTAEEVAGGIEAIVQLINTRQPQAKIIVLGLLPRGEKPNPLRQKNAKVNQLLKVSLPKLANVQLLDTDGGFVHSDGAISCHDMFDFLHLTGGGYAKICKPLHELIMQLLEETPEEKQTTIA
Apaf-1 inh: blocks human Apaf-1 apoptosome activity; reconstituted apoptosome caspase-3 activity, DEVD-Rh110 fluorescence; O14727; AID 489030; inhibition, % at 20 µM; hit rate 0.71% among 330,000; active = inhibition of at least 40% at 20 µM;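 also: plate controls were DMSO wells for no effect and DEVD-CHO caspase inhibitor wells for full effect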
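Assay system – apoptosome proteins · Medium – Hepes buffer, pH 7.5 · Also added – cytochrome c with DEVD-Rh110 · Timing – 30 min compound preincubation, 50 min activation, room temperature · Detection – Rh110 fluorescence, excitation 480 nm, emission 540 nm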
TDP2 inh: blocks human TDP2 phosphodiesterase activity. O95551. recombinant TDP2, T5PNP hydrolysis, p-nitrophenol absorbance 415 nm. inhibition, % at 12.8 µM. hit rate 0.34% among 370,000. AID 720702;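 active = inhibition above the mean of all tested compounds plus 3 SD, set per campaign, cut at about 25% in these data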;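 also: 0% = DMSO with enzyme and 100% = buffer with substrate but no TDP2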
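System: recombinant human TDP2 / Amount: 120 nM TDP2 per well / Also added: 5 mM T5PNP chromogenic substrate / Doses: 12.8 µM single point, 1% DMSO / Incubation: 2 h at 37 °C / Detection: p-Nitrophenol epi absorbance / Evaluation: % inhibition relative to enzyme-containing and enzyme-free wells / Repeats: singlicate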
PAFAH1B3 inh: blocks human PAF acetylhydrolase 1B catalytic subunit 3; Q15102; recombinant PAFAH1B3, FP-rhodamine probe, fluorescence polarization; inhibition, % at 3.39 µM; hit rate 0.28% among 340,000;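 active = inhibition above the screen-wide average of all tested compounds plus 3 SD, cut at about 25% in these data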;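 also: 0% = enzyme with DMSO only and 100% = wells lacking PAFAH1B3 protein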
Target sequence (Q15102 whole entry, looked up): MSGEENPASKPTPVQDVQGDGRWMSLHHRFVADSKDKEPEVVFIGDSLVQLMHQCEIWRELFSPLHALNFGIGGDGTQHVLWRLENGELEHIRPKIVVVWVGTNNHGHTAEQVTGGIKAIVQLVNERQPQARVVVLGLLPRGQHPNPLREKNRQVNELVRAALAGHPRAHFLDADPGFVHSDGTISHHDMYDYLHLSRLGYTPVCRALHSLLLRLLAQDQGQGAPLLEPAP
* hit, by the source's call; / = no result shown.

SMILES | PAFAH2 FP inh | PAFAH1B2 inh | Apaf-1 inh | TDP2 inh | PAFAH1B3 inh
O=C1C(NS(=O)(=O)c2ccccc2)=C(N2CCN(c3ccc(F)cc3)CC2)C(=O)c2ccccc21 | 9 | 16 | 18 | 3 | 7
CC1CCN(S(=O)(=O)c2ccc(N/N=C(/C#N)C(N)=O)cc2)CC1 | 8 | 40* | 0 | 2 | 3
Cc1cc(NC(=O)c2cc(-c3ccc(O)cc3)on2)no1 | 10 | -2 | 7 | 11 | 8
O=C1C=CC(=O)c2c(O)c(N3CCN(CCOCCO)CC3)c(Br)c(O)c21 | 59* | 44* | / | 24 | 62*
O=C(COC(=O)CC1CC2CCC1C2)NC(=O)NCc1ccco1 (stereo not drawn) | 5 | 25* | 4 | -3 | 0
N=C1/C(=C\c2ccc(-c3cccc(C(=O)O)c3)o2)C(=O)N=C2SC=C(c3ccccc3)N12 | 35* | 31* | 14 | 8 | 29*
COC(=O)C1CCCN(C(=O)C2CCN(S(=O)(=O)c3cccs3)CC2)C1 (stereo not drawn) | / | / | / | -4 | /
O=C(NCc1cccc(C(F)(F)F)c1)O[C@H]1CC[C@@]23CCCN2C(=O)CCC[C@H]3C1 | / | / | / | 0 | /
COCCN(C(=O)COC(=O)c1cc2c(s1)CCC2)c1c(N)n(Cc2ccccc2)c(=O)[nH]c1=O | 57* | 9 | 25 | 4 | 10
O=C(CSc1nc2ccccc2nc1N1CCCCC1)N1CCN(S(=O)(=O)c2cc(Cl)ccc2Cl)CC1 | / | / | / | 0 | /
Cc1ccc(CSc2nc3c(c(=O)[nH]2)CCC3)cc1 | 2 | 25* | 5 | -4 | 10
CCCCCCSC1=C(C#N)C(=O)NC2(CCCCC2)S1 | -1 | 46* | 5 | -17 | 2
Cc1ccc(C)c(NC(=O)COC(=O)CC2CC3CCC2C3)c1 (stereo not drawn) | 38* | 20 | 4 | 6 | 7
CCc1cc[n+](C(C(=S)Nc2cccc(C)c2)=C([O-])c2ccc(C)c([N+](=O)[O-])c2)cc1 | 4 | -2 | / | -8 | 3
Cc1ccccc1C(=O)N[C@H](C(=O)N1CCC[C@H]1C(=O)NC1CCCC1)C1CCCCC1 | / | / | / | -3 | /
CC(=O)CC[C@@H]1CC[C@]2(CCCN(S(=O)(=O)c3ccccc3)C2)O1 | / | / | / | 12 | /
CCS(=O)(=O)c1ccc(O)c(NC(=O)COc2ccc(Br)cc2)c1 | 80* | 34* | 2 | -2 | 3
CCOC(=O)C1CCN(C(=O)c2c(C)oc3c2C(=O)c2ccccc2C3=O)CC1 | 5 | 7 | 48* | 18 | 10
CC1CCN(C(=O)CSc2nnc(Cn3c(=O)sc4ccccc43)n2C)CC1 | 1 | 5 | 43* | -5 | 7
C/C(Cn1nnc2ccccc21)=N\OC(=O)c1ccccc1C | 82* | 0 | -5 | 4 | 3
NC(=O)CCC(NS(=O)(=O)c1ccc(Cl)cc1)C(=O)NCc1ccc(Cl)cc1 (stereo not drawn) | 2 | 24* | -4 | 5 | 4
O=C(CSc1nnc(CNC(=O)c2cccs2)o1)Nc1cccc(F)c1 | 2 | 7 | -14 | -2 | 4
Cc1ccc(C(=O)OCC(=O)NC(=O)NCc2ccccc2)cc1C | 2 | 1 | 4 | 0 | 2
COc1cc(/C=C2/C(=O)N(c3ccccc3)N=C2C)ccc1OS(=O)(=O)c1ccccc1 | / | / | 95* | / | /
CC[C@H](NC(=O)[C@@H](Cc1ccccc1)NC(=O)[C@H]1O[C@@H](n2cnc3c(=O)[nH]c(N)nc32)[C@H](O)[C@@H]1O)c1ccccc1 | / | / | / | 1 | /
SMILES | PAFAH2 FP inh | PAFAH1B2 inh | Apaf-1 inh | TDP2 inh | PAFAH1B3 inh
COc1ccc(N/C=C2\CCOC2=O)cc1 | -5 | 0 | 3 | -2 | -4
COc1ccc(/C=C2\CC3(OC(=O)C4CCCC4)CCCN2C3)cc1 (stereo not drawn) | / | / | / | 7 | /
Cc1cc(C)c(C#N)c(N2CCN(c3ccccc3F)CC2)n1 | -2 | 4 | 9 | -10 | 6
O=C(O)c1cc(O)c2c(c1)[C@@H]([C@H]1c3cc(C(=O)O)cc(O)c3C(=O)c3c(O[C@@H]4O[C@H](CO)[C@@H](O)[C@H](O)[C@H]4O)cccc31)c1cccc(O[C@@H]3O[C@H](CO)[C@@H](O)[C@H](O)[C@H]3O)c1C2=O | / | / | 99* | / | /
CCCCOc1ccc(C(=O)OCC(=O)NC2CCCC2)cc1 | 85* | 2 | 6 | -4 | 1
Cc1ccc(NC(=O)CN2C(=O)S/C(=C/c3ccc(O)c([N+](=O)[O-])c3)C2=O)cc1C | 22 | 10 | -16 | 8 | 17
COC(=O)[C@H]1C[C@@]2(Oc3ccc(Br)cc3)c3ccccc3N(C(=O)OC(C)(C)C)[C@H]2N1C(=O)OC(C)(C)C | / | / | / | -5 | /
COc1ccc2c(c1)CNC2CS(=O)(=O)NCCc1ccccc1 (stereo not drawn) | / | / | / | 10 | /
CC1CC(NC(=O)CCn2c(=O)oc3ccccc32)CC(C)(C)C1 (stereo not drawn) | 44* | 38* | 1 | 12 | 7
COc1ccc2ccccc2c1C=Nn1c(-c2n[nH]c3c2CCC3)n[nH]c1=S | / | / | / | -6 | /
O=C(O)COc1ccccc1/C=N/NC(=O)CN1CCN(S(=O)(=O)c2ccc(Br)cc2)CC1 | 2 | 27* | -7 | -9 | 3
O=C(O/N=C/c1ccc(Cl)cc1)C1CCCCC1 | 77* | 94* | 7 | -2 | 12
COc1ccc(C(=O)C(=O)N2CCN(C(=O)c3ccccc3C(F)(F)F)CC2)cc1OC | / | / | / | 3 | /
COC1=C(N)C(=O)c2nc(C)ccc2C1=O | 18 | 27* | / | 21 | 63*
N/C(=N\OC(=O)c1ccc(Cl)cc1Cl)c1ccc(Cl)cc1 | -22 | 37* | 2 | -2 | 7
CCOC(=O)C(Cc1ccccc1)CP(=O)(OC)[C@@H](C)NC(=O)OCc1ccccc1 (stereo partly drawn) | / | / | / | 8 | /
Cc1ccc(CCNC(=O)C2CCCN(S(=O)(=O)c3c(C)noc3/C=C/N(C)C)C2)cc1 (stereo not drawn) | 7 | 36* | 11 | 6 | 3
CCOC(=O)N1CCC(NC(=O)c2ccc3c(c2)sc2nc(-c4ccc(OC)cc4)cn23)CC1 | / | / | 44* | / | /
CSc1ccc(-c2csc(N3CCC(C(N)=O)CC3)n2)cc1 | / | / | / | 16 | /
CN(C)c1ccc(C(=O)OCC(=O)NC2CCCCCC2)cc1 | 84* | 5 | 11 | -27 | 4
COc1ccc(S(=O)(=O)Oc2cccc(C(=S)N3CCOCC3)c2)cc1 | 1 | 26* | -15 | -3 | 1
CCCCCNC(=O)C(C)Sc1ccc(Cl)cc1 (stereo not drawn) | 4 | 30* | -3 | -12 | 3
COc1ccc2c(c1)CCCN2C(=O)C1CCCN(S(=O)(=O)c2cccs2)C1 (stereo not drawn) | / | / | / | 1 | /
CC(C)(C)c1ccc(-c2nnc(SCC(=O)Nc3cccc4ccccc34)n2Cc2ccco2)cc1 | / | / | / | -3 | /
CSc1nc(N)nc(SCCS(=O)(=O)c2ccc(Cl)cc2)c1C#N | -3 | 25* | 5 | 0 | -8
O=C(CSc1ccc2ccccc2c1)NCc1cccs1 | -2 | 26* | 11 | 2 | 4

High-throughput results: PubChem BioAssay, several laboratories
